Measured values gathered from unrelated publications.
Protocols differ between the studies behind these lines.
Target: STE20-like serine/threonine-protein kinase (SLK, Homo sapiens, UniProt Q9H2G2)

The remaining binding of `C[C@@H]1CN(c2cc(-c3n[nH]c4ccc(OC5(C)CC5)cc34)ncn2)C[C@H](C)O1` is reported as 98% (cell-free assay, competition with immobilised ligand; 0.1 µM).
The remaining binding of `O=C(NCCCN1CCOCC1)c1ccc(Nc2nccc(-c3cc4ccccc4s3)n2)cc1` is reported as 38% (binding, competition with immobilised ligand; 1 µM).
`COc1ccnn2ncc(-c3ccnc(N(C)C)n3)c12` gave a remaining binding of 86% (binding; 1 µM).
`C[C@@]1(Cc2ccc(C#N)cc2)C(=O)N(c2cc(Cl)cc(Cl)c2)c2ncc(C(=O)NC3(c4nc(C5CCC5)no4)CC3)n21` has a remaining binding of 100% (cell-free assay, competition with immobilised ligand; 1 µM).
`O=C(NCC1CCOCC1)c1n[nH]cc1NC(=O)c1c(F)cccc1F` has a remaining binding of 99% (binding, competition with immobilised ligand; 1 µM).
For `CNC(=O)[C@@H]1CC[C@@H](n2c(-c3ccc4cnccc4c3)nc3ccc(C(=O)NCc4cccc(C(N)=O)c4)cc32)C1`, the remaining binding was 95% (binding, competition with immobilised ligand; 1 µM).
`C[C@H]1CCN(c2nccc(-c3cnn4ncccc34)n2)C1` gave a remaining binding of 96% (binding; 1 µM).
For `Cc1c(NC(=O)c2cc(C(N)=O)nc3cc(F)ccc23)c(C(F)(F)F)nn1Cc1ccc(C(C)(C)C)cc1`, the remaining binding was 100% (cell-free assay, competition with immobilised ligand; 1 µM).
For `CN(C)c1nccc(-c2cnn3ncccc23)n1`, the remaining binding was 100% (binding; 1 µM).
The remaining binding of `COc1cnc(Nc2cccc(S(N)(=O)=O)c2)nc1N1CCN(c2ccccc2)C(=O)C1` is reported as 100% (binding, competition with immobilised ligand; 1 µM).
For `C=CC(=O)N1CCC(C(=O)NCC(=O)N2CCN(c3nc(-c4cnc(N)nc4C(F)F)nc(N4CCOCC4)n3)CC2)CC1`, the remaining binding was 80% (binding, competition with immobilised ligand; 1 µM).
`Cc1nc(Cc2cccc(C(F)(F)F)c2)sc1-c1ccc(C(N)=O)nc1` has a remaining binding of 100% (cell-free assay, competition with immobilised ligand; 1 µM).
The remaining binding of `CN(C)c1nccc(-c2cnc3ncccn23)n1` is reported as 100% (binding; 1 µM).
For `COc1ncc2cc3ccccc3nc2c1C#N`, the remaining binding was 89% (cell-free assay, competition with immobilised ligand; 5 µM).
The remaining binding of `CC1CCCN1c1nccc(-c2cnn3ncccc23)n1` (stereo not drawn) is reported as 100% (binding; 1 µM).
With `CCN1CCN(Cc2ccc(C(=O)Nc3ccc(C)c(Oc4ccc5c(c4)CC(=O)N5)c3)cc2C(F)(F)F)CC1` the remaining binding was 76% (binding, competition with immobilised ligand; 1 µM).
For `N[C@H]1CCN(c2nccc(-c3cnn4ncccc34)n2)C1`, the remaining binding was 86% (binding; 1 µM).
With `CN([C@@H]1CCc2c(CC(=O)O)c3cc(S(C)(=O)=O)ccc3n2C1)S(=O)(=O)c1ccc(F)cc1` the remaining binding was 100% (cell-free assay, competition with immobilised ligand; 1 µM).
`O=C(NCCCN1CCOCC1)c1ccc(Nc2ncc(Cl)c(-c3ccc(Cl)s3)n2)cc1` gave a remaining binding of 8% (binding, competition with immobilised ligand; 1 µM).
`CC(=O)N1CCC(c2ccc(C(=O)NC3=NCCN3)cc2C(F)(F)F)CC1` gave a remaining binding of 94% (cell-free assay, competition with immobilised ligand; 1 µM).
The remaining binding of `Cc1cnc(Nc2ccc(C(=O)N3CCC(N4CCCC4)CC3)cc2)nc1-c1cc2ccccc2s1` is reported as 0.4% (binding, competition with immobilised ligand; 1 µM).
